Here are results for two substances from article PMC3466390 (Biomaterials, 2012).

“Also recorded” adds a separate entry of the source.

The test system of data set [1] is E. coli (ATCC 25922). The data set can be described thus: Antibacterial assay on hydrogel surfaces. Format: cell-based, Escherichia coli. The settings on record: 0.5, 1, 1.5 and 2 wt% hydrogels, 10^5 CFU/dm^2, 24 h, 37°C, n=3. In a few lines: (§1)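 Gels (0.5–2 wt%) formed in wells by mixing peptide stocks in sterile water 1:1 with BTP buffer (100 mM, 300 mM NaCl, pH 7.4). They were held 3 h at 37°C, then equilibrated overnight under BTP (50 mM, 150 mM NaCl, pH 7.4), and the buffer was removed. Bacteria were grown overnight on blood agar, applied at 10^4 CFU/mL in TSB, and incubated 24 h at 37°C, with bare plastic as control. After a TSB wash, OD625 of the overlying solution was corrected for dilution and scattering. % non-viable = [1 − OD surface/OD control]×100; triplicate.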

In data set [2] the test system is S. aureus (ATCC 25923). The data set can be described thus: Antibacterial assay on hydrogel surfaces. Format: cell-based, Staphylococcus aureus. The settings on record: 0.5, 1, 1.5 and 2 wt% hydrogels, 10^5 CFU/dm^2, 24 h, 37°C, n=3. An outline of the steps: as §1
The subject of data set [3] is P. aeruginosa (ATCC 27853). The experiment in a line: Antibacterial assay on hydrogel surfaces. The settings on record: 10^5 CFU/dm^2, 24 h, 37°C, n=3. The format is cell-based, Pseudomonas aeruginosa. In a few lines:
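Peptide stocks in sterile water were mixed 1:1 with BTP (100 mM, 300 mM NaCl, pH 7.4) to gel, held 3 h at 37°C, then equilibrated overnight under BTP (50 mM, 150 mM NaCl, pH 7.4), which was then removed. Blood-agar-grown bacteria (18-20 h) at 10⁴ CFU/mL in TSB were applied to the gel surface for 24 h at 37°C. OD625 was compared with bare polystyrene: % non-viable = [1 − OD surface/OD control]×100.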

For data set [4], the system named is human red blood cells (hRBCs). Format: cell-based.
For data set [5], the system named is P. aeruginosa. The format is cell-based.
The test system of data set [6] is E. coli. The data set can be described thus: Atomic force microscopy imaging of bacteria on gel. To be noted: 2 wt% hydrogel, 2 h incubation, 37°C. The format is cell-based, Escherichia coli.
Data set [7] relates to E. coli. The experiment in a line: Antibacterial assay in the presence of Ca2+. Format: cell-based, Escherichia coli. The settings on record: 1 wt% hydrogel, 0, 0.1, 1, 10 and 20 mM Ca2+, 37°C, CFU count, n=3.
Data set [8] deals with S. aureus. The data set can be described thus: Antibacterial assay in the presence of Ca2+. Format: cell-based, Staphylococcus aureus. To be noted: 1 wt% hydrogel, 0, 0.1, 1, 10 and 20 mM Ca2+, 37°C, CFU count, n=3.
A short description of data set [9]: Oscillatory rheology of hydrogels. The settings on record: 1 wt% gel, 0.2% strain. The format is physicochemical. An outline of the steps:
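A 2 wt% peptide solution in chilled water was mixed with an equal volume of BTP (100 mM, 300 mM NaCl, pH 7.4). It was loaded on a 25 mm parallel plate at 5°C with a 0.5 mm gap, then ramped to 37°C over 100 s. G′ and G″ were followed by a 1 h time sweep at 6 rad/s and 0.2% strain. For recovery, 1000% strain was applied for 30 s at 6 rad/s, followed by a second 1 h sweep.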

Data set [10] in a line: CD spectroscopy of folding and self-assembly. The format is physicochemical. An outline of the steps:
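Peptides were measured at 1 wt% in chilled water, or as chilled 2 wt% aqueous stock mixed 1:1 with BTP stock (100 mM, 300 mM NaCl, pH 7.4) and left to gel in the cell. Scans ran 200–260 nm at 37°C in a 0.1 mm quartz cell. Mean residue ellipticity was [θ] = (θobs/10lc)/r.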

VKVRVRVRV^DPPTRVRVRVKV [PEP6R]: the “antibacterial activity of hydrogel surface against E. coli, in words” value in data set [1] was “inhibit E. coli and S. aureus proliferation at all weight percentages; also recorded: quantitatively kills E. coli at all weight percents tested”. Further, the “antibacterial activity of hydrogel surface against S. aureus, in words” value in data set [2] is “inhibit E. coli and S. aureus proliferation at all weight percentages”. The results for the “antibacterial activity of hydrogel surface against P. aeruginosa, in words” value in data set [3] (0.5 wt% hydrogel), in [3] (1.5 wt% hydrogel) and in data set [3] (2 wt% hydrogel) were “only marginally active”, “extremely potent” and “extremely potent”, respectively. Moreover, the hemolytic activity entry in data set [4] was “low hemolytic activity”. Besides, in data set [5], the “live-dead result at the gel surface (cytostatic or cytotoxic)” value was “cytotoxic”. The “live-dead result at the gel surface, short incubation, compared with 24 h” value in data set [5] (2 wt% hydrogel, 2 h incubation) is listed as “identical”. The “morphology of E. coli on gel surface by AFM” value in [6] was “membrane surface has collapsed and appears highly punctated”. Further, the “antibacterial activity (percent non-viable bacteria) in the presence of Ca2+” value in data set [7] and in data set [8] was “progressively attenuated with increasing concentrations of Ca^2+” throughout. Besides, the “storage modulus (G')” value in [9] (50 mM BTP, 150 mM NaCl, pH 7.4, 37°C, after 1 h, 6 rad/s) is “increase in mechanical rigidty”. Also, the “recovery of initial mechanical rigidity after shear-thinning” value in data set [9] (37°C, 1000% strain for 30 s, then 1 h at 6 rad/s) is given as “about 90%”.
In the case of VRVRVRVRV^DPPTRVRVRVRV-NH2 [PEP8R], the “antibacterial activity of hydrogel surface against E. coli, in words” value in [1] was “capable of inhibiting both E. coli and S. aureus proliferation, irrespective of the peptide weight percentage used”. Besides, in data set [2], the “antibacterial activity of hydrogel surface against S. aureus, in words” value was “capable of inhibiting both E. coli and S. aureus proliferation, irrespective of the peptide weight percentage used”. Moreover, in data set [4], the hemolytic activity result is on record as “about 25%” and the “hemolytic activity as a function of wt%” value was “decreases in a concentration dependent manner”. The “folding/assembly state by CD” value in data set [10] (1 wt% peptide in BTP buffer with NaCl, pH 7.4, 37°C) is “folded and assembled into β-sheet structures”. The “folding/assembly state by CD” value in [10] (1 wt% peptide in water, 37°C) is reported as “unfolded peptide”.
